For ten compounds, Retention_time and Ki results are on record in ChEMBL document CHEMBL3352336, “Discovery libraries targeting the major enzyme classes: the serine hydrolases” (Bioorg Med Chem Lett, 2014).

SMILES strings stand for the structures. pKi: −log10 of the molar value.

A word on the pKi: it is the Ki on a negative log10 scale, so that one unit is a factor of ten.

The nature of data set [1]: Retention time of the compound. Type of data set: physicochemical.
Data set [2] concerns the target T1, Fatty-acid amide hydrolase 1 (Rattus norvegicus, UniProt P97612).
T1 sequence (P97612 whole entry): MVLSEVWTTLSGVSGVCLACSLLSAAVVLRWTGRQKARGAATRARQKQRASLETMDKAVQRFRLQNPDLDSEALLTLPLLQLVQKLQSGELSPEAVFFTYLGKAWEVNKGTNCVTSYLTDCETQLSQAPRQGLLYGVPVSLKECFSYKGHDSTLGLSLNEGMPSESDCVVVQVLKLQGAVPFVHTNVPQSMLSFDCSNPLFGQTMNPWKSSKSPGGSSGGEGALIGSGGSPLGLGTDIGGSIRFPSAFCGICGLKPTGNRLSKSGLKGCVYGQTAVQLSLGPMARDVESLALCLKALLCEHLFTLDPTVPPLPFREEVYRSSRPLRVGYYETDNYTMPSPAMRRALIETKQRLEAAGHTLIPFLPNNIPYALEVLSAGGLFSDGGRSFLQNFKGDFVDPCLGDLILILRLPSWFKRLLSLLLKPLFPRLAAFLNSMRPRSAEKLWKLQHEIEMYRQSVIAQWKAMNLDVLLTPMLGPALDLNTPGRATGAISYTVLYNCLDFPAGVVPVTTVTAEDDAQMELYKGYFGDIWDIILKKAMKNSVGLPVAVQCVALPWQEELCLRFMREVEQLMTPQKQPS
Put plainly: Inhibition of recombinant rat FAAH preincubated for 3 hrs. Put shortly: (§1)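 Recombinant FAAH (rFAAH) was preincubated with the inhibitor for 3 h before activity was measured. Results are reported as an apparent Ki in nM.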

In data set [3] the target is T1, Fatty-acid amide hydrolase 1. Put plainly: Irreversible inhibition of recombinant rat FAAH preincubated for 3 hrs. In a few lines: as §1

For the compound `O=C(N1CCCCC1)n1cccn1`, the Retention_time in data set [1] came out at 3.484 min. Besides, the pKi in data set [2] was 6.12.

For the compound `O=C(N1CCN(Cc2ccc3ccccc3c2)CC1)n1cccn1`, the Retention_time in data set [1] amounted to 3.791 min. Moreover, the pKi in data set [3] is 8.01.

`Cc1cnn(C(=O)N2CCN(Cc3ccc4ccccc4c3)CC2)c1` showed a Retention_time in data set [1] of 3.896 min. In data set [3], the pKi is 6.89.

As for `N#Cc1cnn(C(=O)N2CCN(Cc3ccc4ccccc4c3)CC2)c1`, in data set [1], the Retention_time was 3.915 min. Besides, in data set [3], the pKi was 9.80.

Take `O=C(N1CCN(Cc2ccc3ccccc3c2)CC1)n1cc(Br)cn1`: in data set [1], the Retention_time is on record as 3.989 min. The pKi in data set [3] is 9.33.

In turn, `O=C(N1CCN(Cc2ccc3ccccc3c2)CC1)n1cc(I)cn1` showed a Retention_time in data set [1] of 3.844 min. Further, the pKi in data set [3] was 9.54.

The compound `COC(=O)c1cnn(C(=O)N2CCN(Cc3ccc4ccccc4c3)CC2)c1` yielded a Retention_time in data set [1] of 3.999 min. For the same compound, the pKi in data set [3] was 9.44.

Regarding `O=C(N1CCN(Cc2ccc(Oc3ccccc3)cc2)CC1)n1cccn1`, the Retention_time in data set [1] worked out at 3.893 min. Further, in data set [3], the pKi was 8.04.

In data set [1], `Cc1cnn(C(=O)N2CCN(Cc3ccc(Oc4ccccc4)cc3)CC2)c1` displayed a Retention_time of 3.987 min. Also, the pKi in data set [3] is 6.68.

In turn, `N#Cc1cnn(C(=O)N2CCN(Cc3ccc(Oc4ccccc4)cc3)CC2)c1` registered a Retention_time in data set [1] of 3.927 min. The pKi in data set [3] is 10.00.
